Results: PMC9272583 (European Journal of Medicinal Chemistry, 2022)
Read-outs that look alike come from different tables or passages of the source.

Columns and labels:
SARS-CoV-2 M^pro [1] = target: T1, SARS-CoV-2 M^pro (Severe acute respiratory syndrome coronavirus 2, UniProt P0DTD1); assay: SARS-CoV-2 Mpro mass adduct measurement; format: binding; conditions: ESI-TOF, 100 μM compound
In short: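 Test compound (100 μM) was incubated with active recombinant Mpro (3 μM; bacterially expressed, Ni-NTA then size-exclusion purified) in 50 mM Tris-HCl pH 7.4, 100 mM NaCl, 20% v/v ethylene glycol, 0.0016% Brij 58. Analysis was by LC-ESI-TOF MS on a C18 column: water/acetonitrile with 0.1% formic acid, 10→95% B over 4 min, 0.3 mL/min. Negative mode, Na-formate external calibration.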

SARS-CoV-2 M^pro [2] = target: T1, SARS-CoV-2 M^pro; assay: Compound stability against SARS-CoV-2 Mpro; conditions: 8 h of incubation in assay buffer, HPLC
SARS-CoV-2 M^pro [3] = target: T1, SARS-CoV-2 M^pro; assay: SARS-CoV-2 Mpro fluorogenic; format: biochemical; conditions: for inhibition at 50 µM: 0.25 h, read-out: SARS-CoV-2 M^pro % (50 μM); for time dependent inhibition: 12.5 μM; for competitive binding (Cheng-Prusoff plots): increasing substrate concentration
DENV serotype 2 protease = DENV serotype 2 protease (Dengue virus type 2, UniProt P29990); assay: DENV2 reporter gene assay; format: cell-based; conditions: for inhibition at 12.5 µM: HeLa, 24 h, read-out: DENV2proHeLa % (12.5 μM)
In short: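 Stable DENV2proHeLa cells (DMEM, 10% heat-inactivated FCS, antibiotics) were seeded at 2 x 10^4 per well, dosed at once and incubated 24 h at 37 °C. Cells were lysed 15 min at room temperature, then coelenterazine (2.75 μM in PBS) was injected and luciferase read for 5 s. Triplicates; % inhibition vs untreated control. EC50 from a 4-parameter fit after background subtraction (cell-free wells).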

[4] = Parallel artificial membrane permeability assay; format: in vitro ADME; conditions: PAMPA
DENV2proHeLa cells = assay: Cytotoxicity in DENV2proHeLa cells; format: cell-based
In short: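 HeLa cells stably carrying the DENV2 protease reporter, kept in DMEM with 10% heat-inactivated FCS, penicillin and streptomycin. Cells were seeded at 2 x 10^4 per well and given compound dilutions straight away. Plates ran in parallel with the reporter assay for 24 h at 37 °C. Viability was read by CellTiter-Blue, with each concentration in triplicate.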

DENV serotype 2 = conditions: DENV-2 titer reduction; cited from earlier work
DENV-2 protease = target: T2, DENV-2 protease (Dengue virus type 2, UniProt P29990); assay: Compound stability against DENV-2 protease; conditions: 8 h of incubation in DENV assay buffer, HPLC
T2 sequence (P29990 1476-1653 limits assumed): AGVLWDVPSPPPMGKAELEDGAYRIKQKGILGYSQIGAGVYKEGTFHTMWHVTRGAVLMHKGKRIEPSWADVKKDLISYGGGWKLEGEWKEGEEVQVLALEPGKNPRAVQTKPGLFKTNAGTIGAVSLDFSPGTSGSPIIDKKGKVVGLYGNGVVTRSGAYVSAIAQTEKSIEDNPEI

SARS-CoV-2 M^pro [5] = target: T1, SARS-CoV-2 M^pro; assay: SARS-CoV-2 Mpro Michaelis-Menten kinetics; format: biochemical; conditions: Michaelis-Menten plot
SARS-CoV-2 M^pro [6] = target: T1, SARS-CoV-2 M^pro; assay: Dilution experiment; format: biochemical; conditions: preincubated 100 μM for 2 h, diluted to 3 μM
[7] = read-out: DENV2proHeLa EC50, reporter gene assay in HeLa cells

Chain of DENV serotype 2 protease (P29990 1346-1475): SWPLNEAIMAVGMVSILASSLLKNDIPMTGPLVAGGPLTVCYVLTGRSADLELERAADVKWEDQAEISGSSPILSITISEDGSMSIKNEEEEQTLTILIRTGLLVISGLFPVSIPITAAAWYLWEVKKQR
Chain of DENV serotype 2 protease (P29990 1476-2093): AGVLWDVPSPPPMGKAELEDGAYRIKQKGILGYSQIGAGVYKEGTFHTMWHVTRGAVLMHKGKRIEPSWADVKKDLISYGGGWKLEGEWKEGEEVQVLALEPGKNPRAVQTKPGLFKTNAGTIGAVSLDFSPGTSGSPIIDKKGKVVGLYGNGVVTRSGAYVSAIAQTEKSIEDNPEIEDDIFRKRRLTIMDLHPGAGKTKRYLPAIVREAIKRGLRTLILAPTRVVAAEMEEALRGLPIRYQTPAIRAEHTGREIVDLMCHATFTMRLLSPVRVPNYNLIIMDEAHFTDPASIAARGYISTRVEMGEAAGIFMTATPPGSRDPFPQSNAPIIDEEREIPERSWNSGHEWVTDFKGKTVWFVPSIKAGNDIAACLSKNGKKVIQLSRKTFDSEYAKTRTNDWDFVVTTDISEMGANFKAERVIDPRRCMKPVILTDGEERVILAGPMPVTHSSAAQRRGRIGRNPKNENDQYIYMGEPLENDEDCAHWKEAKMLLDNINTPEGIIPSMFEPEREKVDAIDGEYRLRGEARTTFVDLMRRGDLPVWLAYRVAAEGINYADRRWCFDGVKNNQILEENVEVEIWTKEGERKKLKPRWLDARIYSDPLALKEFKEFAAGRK

For `CC(C)(C)NC(=O)N[C@H](C(=O)N1C[C@H]2[C@@H]([C@H]1C(=O)NC(CC1CCC1)C(=O)C(N)=O)C2(C)C)C(C)(C)C` (some centres unmarked) [boceprevir], the “mass adducts with SARS-CoV-2 M^pro” value (SARS-CoV-2 M^pro [1]) was “adducts were found”.
With `O=C(Nc1cccc(C(=O)Nc2ccc3c(c2)B(O)OC3)c1)c1ccccc1` [Compound 23, 3-Benzamido-N-(1-hydroxy-1,3-dihydrobenzo[c][1,2]oxaborol-6-yl)benzamide] the “stability against SARS-CoV-2 M^pro” value (SARS-CoV-2 M^pro [2]) was “no cleavage”.
For `O=C(Nc1ccc2c(c1)B(O)OC2)c1cccc(OCc2ccccc2)n1` [Compound 28, 6-(Benzyloxy)-N-(1-hydroxy-1,3-dihydrobenzo[c][1,2]oxaborol-6-yl)picolinamide], the inhibition at 50 µM (SARS-CoV-2 M^pro [3]) was 55.5 ± 7%, the inhibition at 12.5 µM (DENV serotype 2 protease) was 85.2 ± 4.1% and the EC50 (DENV serotype 2 protease; [7]) was 2500 ± 200 nM.
For `N=C(N)Nc1ccc2c(c1)B(O)OC2` [Compound 4, 1-(1-Hydroxy-1,3-dihydrobenzo[c][1,2]oxaborol-6-yl)guanidine], the “Hill slope of dose-response curve” value (SARS-CoV-2 M^pro [3]) was 1.15 ± 0.07 and the “passive membrane permeability (in words)” value [4] was “no permeability”.
`O=C(Nc1ccc2c(c1)B(O)OC2)c1cccc(OCC2CCCCC2)c1` [Compound 34, 3-(Cyclohexylmethoxy)-N-(1-hydroxy-1,3-dihydrobenzo[c][1,2]oxaborol-6-yl)benzamide] showed an EC50 (DENV serotype 2 protease) of 3400 ± 500 nM.
For `CCCCCC(=O)NC(C(=O)NCc1ccc(NC(=N)N)cc1)c1ccc(OCc2ccccc2)cc1` (centres unmarked) [NK-189, reference compound], the “DENV2proHeLa % (12.5 μM)” value (DENV serotype 2 protease; inhibitor 12.5 μM, reporter gene assay in HeLa cells) was 79.3 ± 9.7%, the EC50 (DENV serotype 2 protease; [7]) was 600 ± 100 nM and the CC50 (DENV2proHeLa cells) was > 50000 nM. The “antiviral activity of the reference substance” value (DENV serotype 2) was 0.89 µM.
In the case of `O=C(Nc1ccc2c(c1)B(O)OC2)c1ccccc1OCc1ccccc1` [Compound 17, 2-(Benzyloxy)-N-(1-hydroxy-1,3-dihydrobenzo[c][1,2]oxaborol-6-yl)benzamide], the “passive membrane permeability (in words)” value [4] is reported as “passive permeability”.
Work on `Cc1cccc(COc2cccc(C(=O)Nc3ccc4c(c3)B(O)OC4)c2)c1` [Compound 29, N-(1-Hydroxy-1,3-dihydrobenzo[c][1,2]oxaborol-6-yl)-3-((3-methylbenzyl)oxy)benzamide] yielded an inhibition at 50 µM (SARS-CoV-2 M^pro [3]) of 45.7 ± 6.3%, an EC50 (DENV serotype 2 protease) of 1100 ± 100 nM and an inhibition at 12.5 µM (DENV serotype 2 protease) of 90 ± 0.9%.
For `O=C(Nc1ccc2c(c1)B(O)OC2)c1ccc(Oc2ccccc2)cc1` [Compound 15, N-(1-Hydroxy-1,3-dihydrobenzo[c][1,2]oxaborol-6-yl)-4-phenoxybenzamide], the “passive membrane permeability (in words)” value [4] was “passive permeability” and the “stability against DENV-2 protease” value (DENV-2 protease) was “no decrease in the compound AUC”.
With `O=C(Nc1ccc2c(c1)B(O)OC2)c1cccc(OCc2c(Cl)cccc2Cl)c1` [Compound 33, 3-((2,6-Dichlorobenzyl)oxy)-N-(1-hydroxy-1,3-dihydrobenzo[c][1,2]oxaborol-6-yl)benzamide] the inhibition at 12.5 µM (DENV serotype 2 protease) was 85.6 ± 4.3%, the EC50 (DENV serotype 2 protease; [7]) was 540 ± 50 nM and the “passive membrane permeability (in words)” value [4] was “passive permeability”.
With `N=C(N)Nc1ccc(C(=O)Nc2ccc3c(c2)B(O)OC3)cc1` [Compound 8, 4-guanidino-N-(1-hydroxy-1,3-dihydrobenzo[c][1,2]oxaborol-6-yl)benzamide] the “Hill slope of dose-response curve” value (SARS-CoV-2 M^pro [3]) was 1.14 ± 0.07, the time dependent inhibition (SARS-CoV-2 M^pro [3]) was “no significant increase or decrease” and the “competitive binding (Cheng-Prusoff plots)” value (SARS-CoV-2 M^pro [3]) was “do not show competitive binding”. For the same compound, the “stability against SARS-CoV-2 M^pro” value (SARS-CoV-2 M^pro [2]) was “no cleavage”.
For `O=C(Nc1ccc2c(c1)B(O)OC2)c1cccc(OCc2ccc(Cl)cc2)c1` [Compound 32, 3-((4-Chlorobenzyl)oxy)-N-(1-hydroxy-1,3-dihydrobenzo[c][1,2]oxaborol-6-yl)benzamide], the EC50 (DENV serotype 2 protease) was 2400 ± 200 nM, the inhibition at 12.5 µM (DENV serotype 2 protease) was 83.6 ± 1.7% and the “stability against DENV-2 protease” value (DENV-2 protease) was “no decrease in the compound AUC”.
With `O=C(Nc1ccc2c(c1)B(O)OC2)c1cccc(OCc2ccccc2)c1` [Compound 18, 3-(Benzyloxy)-N-(1-hydroxy-1,3-dihydrobenzo[c][1,2]oxaborol-6-yl)benzamide] the “Hill slope of dose-response curve” value (SARS-CoV-2 M^pro [3]) was 1.39 ± 0.16, the time dependent inhibition (SARS-CoV-2 M^pro [3]) was “no significant increase or decrease” and the “competitive binding (Cheng-Prusoff plots)” value (SARS-CoV-2 M^pro [3]) was “do not show competitive binding”. The “passive membrane permeability (in words)” value [4] was “passive permeability”, the “stability against SARS-CoV-2 M^pro” value (SARS-CoV-2 M^pro [2]) was “no cleavage” and the “stability against DENV-2 protease” value (DENV-2 protease) was “no decrease in the compound AUC”. For the same compound, the inhibition mode (SARS-CoV-2 M^pro [5]) was “mixed inhibition mode” and the reversibility of binding (SARS-CoV-2 M^pro [6]) was “reversible”.
With `O=S(=O)(Nc1ccc2c(c1)B(O)OC2)c1ccc(Cl)cc1` [Compound 11, 4-Chloro-N-(1-hydroxy-1,3-dihydrobenzo[c][1,2]oxaborol-6-yl)benzenesulfonamide] the “passive membrane permeability (in words)” value [4] was “passive permeability”.
`COc1cccc(COc2cccc(C(=O)Nc3ccc4c(c3)B(O)OC4)c2)c1` [Compound 30, N-(1-Hydroxy-1,3-dihydrobenzo[c][1,2]oxaborol-6-yl)-3-((3-methoxybenzyl)oxy)benzamide] showed an inhibition at 50 µM (SARS-CoV-2 M^pro [3]) of 43.4 ± 9.1%, an EC50 (DENV serotype 2 protease) of 2900 ± 300 nM and an inhibition at 12.5 µM (DENV serotype 2 protease) of 80.4 ± 2%.
For `O=C(Nc1cccc(B(O)O)c1)c1cccc(OCc2ccccc2)c1` [Compound 26, (3-(3-(Benzyloxy)benzamido)phenyl)boronic acid], the “passive membrane permeability (in words)” value [4] was “passive permeability”.
With `O=C(Nc1ccc2c(c1)B(O)OC2)c1ccc(OCc2ccc(Cl)cc2)cc1` [Compound 20, 4-((4-Chlorobenzyl)oxy)-N-(1-hydroxy-1,3-dihydrobenzo[c][1,2]oxaborol-6-yl)benzamide] the “passive membrane permeability (in words)” value [4] was “passive permeability” and the “stability against DENV-2 protease” value (DENV-2 protease) was “no decrease in the compound AUC”.
For `N#Cc1ccc(COc2cccc(C(=O)Nc3ccc4c(c3)B(O)OC4)c2)cc1` [Compound 31, 3-((4-Cyanobenzyl)oxy)-N-(1-hydroxy-1,3-dihydrobenzo[c][1,2]oxaborol-6-yl)benzamide], the inhibition at 50 µM (SARS-CoV-2 M^pro [3]) was 31.7 ± 3.6%, the EC50 (DENV serotype 2 protease) was 4100 ± 200 nM and the inhibition at 12.5 µM (DENV serotype 2 protease) was 82.2 ± 3.7%. The “passive membrane permeability (in words)” value [4] was “passive permeability”.
